Measurements reported in ChEMBL document CHEMBL1131165, “Inhibitors of acyl-CoA:cholesterol O-acyltransferase. 3. Discovery of a novel series of N-alkyl-N-[(fluorophenoxy)benzyl]-N'-arylureas with weak toxicological effects on adrenal glands” (J Med Chem, 1998).
Active and inactive are the calls of the source. The rule behind the calls is not given here.

Columns and labels:
O-acyltransferase [1] = molecular target: T1, O-acyltransferase (Oryctolagus cuniculus, UniProt G1SFD9); test: In vitro inhibition of acyl coenzyme A:cholesterol acyltransferase (ACAT) from rabbit intestinal microsomes
T1 sequence (G1SFD9 1-524): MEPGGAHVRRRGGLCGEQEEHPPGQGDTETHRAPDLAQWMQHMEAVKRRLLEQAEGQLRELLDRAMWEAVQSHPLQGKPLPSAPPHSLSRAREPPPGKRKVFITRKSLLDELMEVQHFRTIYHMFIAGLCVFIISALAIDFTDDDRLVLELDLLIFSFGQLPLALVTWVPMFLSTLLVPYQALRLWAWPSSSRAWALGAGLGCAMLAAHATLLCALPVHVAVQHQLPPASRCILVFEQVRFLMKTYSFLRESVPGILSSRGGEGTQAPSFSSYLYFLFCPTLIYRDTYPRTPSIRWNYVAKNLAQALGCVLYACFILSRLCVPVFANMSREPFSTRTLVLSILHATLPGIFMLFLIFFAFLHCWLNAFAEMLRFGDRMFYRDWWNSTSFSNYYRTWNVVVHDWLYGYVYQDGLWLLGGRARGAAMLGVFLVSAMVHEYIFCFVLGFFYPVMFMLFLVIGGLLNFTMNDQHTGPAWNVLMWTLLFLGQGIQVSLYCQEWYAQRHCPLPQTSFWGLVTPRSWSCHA
Method in brief: (§1)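 Enzyme source is microsomes from rabbit intestine. Read-out is the concentration giving 50% inhibition of ACAT activity (IC50, nM). Some IC50 values were estimated relative to the IC50 of a reference inhibitor tested on the same enzyme batch.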

Rattus norvegicus [2] = test: In vivo hypocholesterolemic activity in cholesterol-fed rats by oral administration in a cholesterol enriched diet; format: functional
Method in brief: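 Rats were fed a cholesterol-enriched diet, and compound was given orally as an admixture in that diet. Read-out is plasma total cholesterol against control, expressed as ED50 (the dose reducing it by 50%) or as percent reduction at the stated dose. Significance was tested by unpaired, two-tailed Student's t-test.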

Rattus norvegicus [3] = test: Percent reduction in cholesterol levels in rats at >0.1 mg/kg; format: functional
Method in brief: (§2)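 In cholesterol-fed rats, compound was given orally either as a dietary admixture or by gavage in PEG400. Read-out is the percent reduction of plasma total cholesterol versus control at the dose indicated. Significance was assessed by unpaired, two-tailed Student's t-test.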

[4] = In vitro inhibitory activity against acetylated LDL-induced accumulation of cholesteryl esters in mouse peritoneal macrophages; format: functional
Method in brief: (§3)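 Mouse peritoneal macrophages were exposed to acetylated LDL, which induces accumulation of cholesteryl esters. Read-out is the IC50 (nM) for inhibiting that accumulation. Values given in parentheses are percent inhibition at the concentration indicated.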

Rattus norvegicus [5] = test: In vivo hypocholesterolemic activity in cholesterol-fed rats by oral administration by gavage in PEG400 as a vehicle; format: functional
Method in brief: (§4)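 Cholesterol-fed rats were dosed orally by gavage with PEG400 as vehicle. Plasma total cholesterol was compared with control and reported as ED50 (the dose reducing it by 50%) or as percent reduction at the dose given. Significance was tested by unpaired two-tailed Student's t-test.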

Rattus norvegicus [6] = test: Percent reduction in cholesterol levels in rats at <0.1 mg/kg; format: functional; method in brief: as §2
Rattus norvegicus [7] = test: Percent reduction in cholesterol levels in rats at >1 mg/kg; format: functional; method in brief: as §2
[8] = Adrenal toxicity in rabbits at 5 mg/kg i.v., expressed as drug-induced necrosis; + indicates necrosis observed; format: organism-based, Oryctolagus cuniculus; design: dose 5 mg/kg, route intravenous; settings: rabbit, in vivo, iv
Method in brief: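 Rabbits (n = 2) given a single 5 mg/kg iv dose as a solution in PEG400. Adrenal glands were examined for drug-induced necrosis of zona fasciculata cortical cells at 24 h after dosing. Each result is scored against controls as observed (+) or not observed (-).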

Rattus norvegicus [9] = test: Percent reduction in cholesterol levels in rats at 0.032 mg/kg; format: functional; method in brief: as §2
Rattus norvegicus [10] = test: Percent reduction in cholesterol levels in rats at >0.1 mg/kg; inactive; format: functional, organism-based; method in brief: as §2
[11] = In vitro inhibitory activity against acetylated LDL-induced accumulation of cholesteryl esters in mouse peritoneal macrophages at <10 nM concentration; format: functional; method in brief: as §3
Rattus norvegicus [12] = test: Percent reduction in cholesterol levels in rats at <0.1 mg/kg; inactive; format: functional, organism-based; settings: in the assay text read “>0.1 mg/kg” for “<0.1 mg/kg”; method in brief: as §2
Rattus norvegicus [13] = test: Percent reduction in cholesterol levels in rats at 0.01 mg/kg; format: functional; method in brief: as §2
Rattus norvegicus [14] = test: Percent reduction in cholesterol levels in rats at <1 mg/kg; format: functional; method in brief: as §2
O-acyltransferase [15] = molecular target: T1, O-acyltransferase; test: In vitro inhibitory activity against Acyl coenzyme A:cholesterol acyltransferase from rabbit intestinal microsomes; format: functional; method in brief: as §1
Rattus norvegicus [16] = test: Percent reduction in cholesterol levels in rats at <0.01 mg/kg; format: functional; method in brief: as §2
Rattus norvegicus [17] = test: In vivo hypocholesterolemic activity in cholesterol-fed rats by oral administration of compound by gavage in PEG400 as a vehicle; inactive at >1; format: functional, organism-based; method in brief: as §4

| Compound | IC50 (O-acyltransferase [1]) [nM] | ED50 (Rattus norvegicus [2]) [mg/kg] | IC50 [4] [nM] | ED50 (Rattus norvegicus [5]) [mg/kg] | also measured |
| --- | --- | --- | --- | --- | --- |
| COc1ccc(CN(Cc2ccc(Oc3ccc(F)cc3)cc2)C(=O)Nc2c(SC)cc(C)nc2SC)cc1 | 29 | > 0.1 | – | – | Reduction (Rattus norvegicus [3]): 24% |
| CSc1cc(C)nc(SC)c1NC(=O)N(Cc1ccccc1)Cc1ccc(Oc2ccc(Br)cc2)cc1 | 10 | 0.011 | 14 | < 0.1 | Reduction (Rattus norvegicus [6]): 54% |
| CSc1cc(C)nc(SC)c1NC(=O)N(CCc1ccccc1)Cc1ccc(Oc2ccc(F)cc2)cc1 | 16 | 0.016 | 6.1 | 2.7 | – |
| CSc1nc(C)cc(Cl)c1NC(=O)N(Cc1ccc(Oc2ccc(F)cc2)cc1)C1CCCCCC1 | 12 | < 0.1 | 350 | > 1 | Reduction (Rattus norvegicus [7]): 48%; Reduction (Rattus norvegicus [6]): 77% |
| CSc1cc(C)nc(SC)c1NC(=O)N(Cc1cccc(Oc2ccc(F)cc2)c1)C1CCCCCC1 | 73 | < 0.1 | 2.9 | – | – |
| CCOCCN(Cc1ccc(Oc2ccc(F)cc2)cc1)C(=O)Nc1c(SC)cc(C)nc1SC | 24 | > 0.1 | – | – | Reduction (Rattus norvegicus [3]): 26% |
| Cc1cc(S(C)(=O)=O)c(NC(=O)N(Cc2ccc(Oc3ccc(F)cc3)cc2)C2CCCCCC2)c(S(C)(=O)=O)n1 | 45 | 0.068 | 215 | 0.63 | – |
| O=C(Nc1c(F)cc(F)cc1F)N(Cc1ccccc1)Cc1cccc(-c2cc[nH]n2)c1 | – | – | 7400 | – | – |
| CSc1nc(C)nc(SC)c1NC(=O)N(Cc1ccc(Oc2ccc(F)cc2)cc1)C1CCCCCC1 | 56 | 0.069 | 20 | 0.45 | Toxicity [8]: necrosis observed |
| COc1nc(C)cc(SC)c1NC(=O)N(Cc1ccc(Oc2ccc(F)cc2)cc1)C1CCCCCC1 | 29 | < 0.032 | 13 | 1.4 | Reduction (Rattus norvegicus [9]): 62% |
| CSc1cc(C)nc(SC)c1NC(=O)N(Cc1ccc(Oc2ccc(F)cc2)cc1)[C@@H](C)c1ccccc1 | 19 | > 0.1 | 260 | – | Reduction (Rattus norvegicus [10]): inactive |
| Cc1cc(C)c(NC(=O)N(Cc2ccc(Oc3ccc(F)cc3)cc2)C2CCCCCC2)c(C)n1 | 62 | 0.044 | 240 | 0.77 | – |
| CSc1cc(C)nc(SC)c1NC(=O)N(Cc1ccc(Oc2ccc(F)cc2)cc1)C1CCCCCC1 | – | 0.034 | 48 | 0.11 | Toxicity [8]: necrosis observed |
| CSc1cc(C)nc(SC)c1NC(=O)N(CCCc1ccccc1)Cc1ccc(Oc2ccc(F)cc2)cc1 | 28 | 0.025 | 40 | – | – |
| Cc1cc(S(C)(=O)=O)c(NC(=O)N(Cc2ccc(Oc3ccc(F)cc3)cc2)C2CCCCCC2)c(Cl)n1 | 30 | > 0.1 | 350 | > 1 | Reduction (Rattus norvegicus [3]): 46%; Reduction (Rattus norvegicus [7]): 34% |
| CSc1cc(C)nc(SC)c1NC(=O)N(Cc1ccccc1)Cc1cccc(-c2cc[nH]n2)c1 | – | – | 350 | – | – |

| Compound | IC50 (O-acyltransferase [1]) [nM] | ED50 (Rattus norvegicus [2]) [mg/kg] | IC50 [4] [nM] | ED50 (Rattus norvegicus [5]) [mg/kg] | also measured |
| --- | --- | --- | --- | --- | --- |
| CSc1cc(C)nc(SC)c1NC(=O)N(Cc1ccc(Oc2ccc(Br)cc2)cc1)C1CCCCCC1 | 28 | 0.02 | < 10 | – | Inhibition [11]: 75% |
| Cc1cc(C)c(NC(=O)N(Cc2ccc(Oc3ccc(F)cc3)cc2)C2CCCCCC2)c(C)c1 | 25 | 0.045 | 80 | 5.3 | – |
| CSc1cc(C)nc(S(C)(=O)=O)c1NC(=O)N(Cc1ccc(Oc2ccc(F)cc2)cc1)C1CCCCCC1 | 78 | > 0.1 | 15 | – | Reduction (Rattus norvegicus [12]): inactive |
| CSc1cc(C)nc(SC)c1NC(=O)N(Cc1ccc(Oc2ccc(F)cc2)cc1)C1CCCCC1 | 23 | < 0.01 | < 10 | – | Inhibition [11]: 61%; Reduction (Rattus norvegicus [13]): 63% |
| Cc1ccc(NC(=O)N(Cc2ccc(Oc3ccc(F)cc3)cc2)C2CCCCCC2)c(Cl)n1 | 19 | > 0.1 | – | – | – |
| COc1nc(C)ccc1NC(=O)N(Cc1ccc(Oc2ccc(F)cc2)cc1)C1CCCCCC1 | 39 | > 0.1 | – | – | Reduction (Rattus norvegicus [10]): inactive |
| CSc1cc(C)nc(C)c1NC(=O)N(Cc1ccc(Oc2ccc(F)cc2)cc1)C1CCCCCC1 | 90 | – | 35 | < 1 | Reduction (Rattus norvegicus [14]): 72% |
| CSc1cc(C)nc(SC)c1NC(=O)N(Cc1ccc(Oc2ccc(F)cc2)cc1)Cc1c(C)cccc1C | – | – | 21 | – | IC50 (O-acyltransferase [15]): 26 nM |
| Cc1cc(Cl)c(NC(=O)N(Cc2ccc(Oc3ccc(F)cc3)cc2)C2CCCCCC2)c(Cl)n1 | 14 | > 0.1 | – | – | Reduction (Rattus norvegicus [3]): 38% |
| CSc1cc(C)nc(Cl)c1NC(=O)N(Cc1ccc(Oc2ccc(F)cc2)cc1)C1CCCCCC1 | 46 | 0.022 | 47 | 0.17 | Toxicity [8]: necrosis observed |
| CSc1cc(C)nc(SC)c1NC(=O)N(Cc1ccc(Oc2ccc(F)cc2)cc1)[C@H](C)c1ccccc1 | 19 | 0.095 | 110 | 4.6 | – |
| CSc1cc(C)nc(SC)c1NC(=O)N(Cc1ccc(Oc2ccc(F)cc2)cc1)C1CCOCC1 | 46 | < 0.1 | – | – | Reduction (Rattus norvegicus [6]): 58% |
| COc1cc(C)nc(OC)c1NC(=O)N(Cc1ccc(Oc2ccc(F)cc2)cc1)C1CCCCCC1 | 33 | 0.032 | 350 | 4.5 | – |
| CSc1cc(C)nc(SC)c1NC(=O)N(Cc1ccccc1)Cc1ccc(Oc2ccc(F)cc2)cc1 | 9.1 | < 0.01 | < 10 | – | Inhibition [11]: 77%; Reduction (Rattus norvegicus [16]): 58% |
| CSc1cc(C)nc(SC)c1NC(=O)N(Cc1ccc(Oc2ccc(F)cc2)cc1)C(C)(C)c1ccccc1 | 24 | – | 52 | – | ED50 (Rattus norvegicus [17]): inactive |
